A selection: hits, their analogues and other compounds. The true share with any hit is near 1.9%.
UBC13 polyUb = UBC13 polyubiquitin chain formation inhibitors, primary screen, biochemical, TR-FRET, uHTS. Ubiquitin-conjugating enzyme E2 N (Homo sapiens), P61088. inhibition, % at 20 µM. AID 485273, 2010. 0.47% of 330,000 active; in the data active = inhibition above about 45%, passing the limit was not always enough
Target sequence (P61088 whole entry, looked up): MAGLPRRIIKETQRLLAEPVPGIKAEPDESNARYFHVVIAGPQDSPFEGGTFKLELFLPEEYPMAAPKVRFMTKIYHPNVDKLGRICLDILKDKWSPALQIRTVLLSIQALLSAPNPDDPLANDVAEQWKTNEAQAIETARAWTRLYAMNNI
SR-BI DiI inh = inhibitors of SR-BI mediated HDL lipid uptake, primary screen, ldlA[mSR-BI] cells, fluorescence, single point. AID 488896, 2010. 0.96% of 320,000 active. inhibition, % at 12.5 µM. ldlA[mSR-BI] CHO cells, DiI-HDL uptake fluorescence, 3 h. Scavenger receptor class B member 1 (Mus musculus), Q61009;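 active = mean replicate inhibition of at least 70% and a set share of replicates each scoring 70 or more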;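 also: 0% = median of neutral control wells and 100% = median of positive control wells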
Target sequence (Q61009 whole entry, looked up): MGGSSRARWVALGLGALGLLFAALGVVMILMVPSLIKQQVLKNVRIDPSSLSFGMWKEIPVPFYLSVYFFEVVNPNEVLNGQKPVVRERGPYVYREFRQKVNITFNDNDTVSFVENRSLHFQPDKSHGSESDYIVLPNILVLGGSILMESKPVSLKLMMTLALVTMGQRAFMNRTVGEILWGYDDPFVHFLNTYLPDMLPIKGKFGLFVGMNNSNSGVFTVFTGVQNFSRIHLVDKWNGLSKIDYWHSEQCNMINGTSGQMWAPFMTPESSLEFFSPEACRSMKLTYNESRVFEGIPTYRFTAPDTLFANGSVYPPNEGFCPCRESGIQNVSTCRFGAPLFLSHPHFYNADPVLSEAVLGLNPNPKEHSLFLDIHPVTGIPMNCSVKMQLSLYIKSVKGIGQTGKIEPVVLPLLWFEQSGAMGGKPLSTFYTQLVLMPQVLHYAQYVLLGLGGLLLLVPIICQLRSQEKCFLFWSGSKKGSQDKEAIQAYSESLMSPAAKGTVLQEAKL
Neddyl block = inhibitors of cullin neddylation, primary screen, biochemical, TR-FRET, uHTS, NAE and Ubc12. NEDD8-conjugating enzyme Ubc12 (Homo sapiens) + NEDD8-activating enzyme E1 regulatory …. inhibition, % at 25 µM. 0.58% of 360,000 active; in the data active = inhibition above about 36%
SR-BI uptake up = activators of SR-BI mediated DiI-HDL uptake, primary screen, ldlA[mSR-BI] CHO cells, DiI fluorescence | activation, % at 12.5 µM | AID 504775, 2011 | 3 h; 100 = double the neutral-control signal | 0.096% of 320,000 active;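 active = mean replicate activation of at least 60% and every replicate at or above 60%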;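 also: 0% = median plate neutral-control signal and 100% = twice that signal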
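System: LDL receptor-deficient CHO ldlA cells overexpressing murine SR-BI | Timing: 3 h uptake period with compound, 37 °C | Medium: HEPES-buffered (25 mM, pH 7.4) F12 plus 0.5% BSA | Dosing: Single-point compound dose | Signal: Bottom-read fluorescence, 550/595 nm | Read-out: Retained DiI signal reflecting DiI-HDL uptake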
Neddyl inh conf = blockade of NEDD8 conjugation to cullin – biochemical, TR-FRET, single concentration, confirmation; shares compounds with Neddyl block; TR-FRET cullin neddylation biochemical assay; calls only at 25 µM; 13% of 1,800 active; in the data active = inhibition above about 40%;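 also: neddylation substrate is the cullin 1 ring ligase complex with SKP2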
* marks the source's active call; other numbers are inactive results; i = inactive; / = not tested or not shown; + = active, no number.

SMILES	UBC13 polyUb	SR-BI DiI inh	Neddyl block	SR-BI uptake up	Neddyl inh conf
O=C(C[C@@H]1CC[C@H](NC(=O)c2ccc3c(c2)OCO3)[C@@H](CO)O1)NCc1ccc(F)cc1	/	/	3.9	/	/
Nc1ccn([C@@H]2O[C@H](CNCc3cnc(N4CCOCC4)nc3)[C@@H](O)[C@H]2O)c(=O)n1	/	/	0.1	/	/
C#CCOCCOCCOCCNc1nc(N2CCN(C(=O)C([C@@H](C)CC)n3cc(C(N)CO)nn3)CC2)nc(N2CCN(C(=O)[C@H](CCC(=O)O)n3cc(C(N)Cc4ccc(O)cc4)nn3)CC2)n1 (stereo not given in full)	-9.6	/	/	/	/
O=C(Nc1ccc2c(c1)C(=O)NC2=O)c1cccc(C(F)(F)F)c1	-0.5	11.9	40.4*	-12.5	i
CCOC(=O)Cn1c(COc2ccccc2OC)[n+](C)c2ccccc21	4.7	/	-4.7	/	/
CCN(CC)Cc1c(O)ccc2c(-c3ccccc3)cc(=O)oc12	3.3	-2.8	41.6*	2.8	i
COc1ccc(/C=N/Nc2cc(C)nc3c(C)cccc23)cc1	21.4	29.1	51.9*	-29.1	/
CCn1c(SCC(=O)Nc2ncc(C(F)(F)F)cc2Cl)nnc1-c1cccc(C)c1	-0.5	-25.7	10.6	25.7	/
Cc1ccc(Nc2nc(N/N=C\c3ccc4c(c3)OCO4)nc(N3CCOCC3)n2)cc1	-8.0	86.0*	9.6	-86.0	/
Cc1cccc(NC(=O)C2C3C=CC(O3)C2C(=O)O)c1 (stereo not given)	0.9	/	/	/	/
CC1=C(C(=O)N(C)C)CC(CC(=O)NCCCN(C)C)C(=O)N1CCCN1CCCC1=O (stereo not given)	/	/	-2.0	/	/
COc1cccc(N(C(=O)c2snc(C(N)=O)c2N)C(C(=O)NCc2ccccc2)c2ccc(O)cc2)c1 (stereo not given)	24.8	2.8	52.5*	-2.8	+
COc1cc(Cl)cc(/C=C/c2ccc3cccc(O)c3n2)c1OC	-21.6	49.7	2.0	-49.7	/
COc1cccc(-c2cc(C(=O)Nc3ccccc3SC)no2)c1	17.6	25.7	/	-25.7	/
Cc1[nH]n(-c2ccccc2)c(=O)c1N=Nc1ccc2c(c1)OCCO2	-81.8	11.1	-34.8	-11.1	/
CSc1ccc(/C=C2\CCn3c2nc2cc(C(=O)O)ccc2c3=O)cc1	-3.1	-35.9	46.4*	35.9	+
Cc1nc2ccccc2cc1C(=O)N/N=C/c1ccco1	-11.5	-8.3	-7.2	8.3	/
CCOC(=O)C1CCN(C(=O)C(CCSC)NC(=O)c2ccccc2OC)CC1 (stereo not given)	3.6	-18.1	2.1	18.1	/
COc1ccc(C)cc1NC(=O)C(c1ccccc1)N1CCNC(=O)C1 (stereo not given)	-6.4	-6.8	-3.5	6.8	/
O=C(Nc1ccc(NC(=O)c2ccc(Cl)cc2Cl)cc1)c1ccc2c(c1)OCO2	0.3	9.0	4.1	-9.0	/
N#CC1=C(N)Oc2c(ccc3cccnc23)C1c1cccnc1 (stereo not given)	-16.6	-22.6	47.7*	22.6	i
CC1(C(=O)NCc2ccccc2)CSCC(=O)N1CCc1c[nH]c2ccccc12 (stereo not given)	/	/	-4.5	/	/
COC(=O)CSc1nc(-c2ccc(F)cc2)cc(C(F)(F)F)n1	5.7	22.9	-9.8	-22.9	/
CC(=O)n1cc([C@@H]2C=C(C(=O)NCc3ccccc3)O[C@H](OCc3ccc(CO)cc3)C2)c2ccccc21	-10.5	12.9	-14.1	-12.9	/
C[C@@H]1CN([C@@H](C)CO)C(=O)Cc2cc(NC(=O)Nc3ccc(F)cc3)ccc2O[C@@H]1CN(C)Cc1ccc(Cl)c(Cl)c1	-16.3	-92.6	-32.7	92.6*	/
SMILES	UBC13 polyUb	SR-BI DiI inh	Neddyl block	SR-BI uptake up	Neddyl inh conf
COc1cccc(CCNC(=O)c2cc(COc3c(F)cccc3F)on2)c1	-1.7	-3.5	4.3	3.5	/
Cn1ncc2c(N3CCC(Cc4ccccc4)CC3)ncnc21	0.7	-16.4	11.2	16.4	/
Cc1cc(C)cc(C(=O)Nc2ccc(N3CCCC3)cc2)c1	9.5	87.5*	7.5	-87.5	/
Cc1cc(C)n(-c2ccc(NC(=O)C3CCCCN3Cc3cccc4c3OCO4)cc2)n1 (stereo not given)	4.5	89.3*	-10.6	-89.4	/
COc1cc(C2C3=C(CC(C)(C)CC3=O)Nc3c2c(=O)[nH]c(=O)n3Cc2ccccc2)ccc1O (stereo not given)	5.1	-27.6	32.7	27.6	/
CCc1ccc2oc(-c3ccc(OC)cc3)cc(=Nc3cccc(C(=O)O)c3)c2c1	-14.8	2.0	43.3*	-2.0	i
COC(=O)Nc1nnc(/C=C/c2ccc(OC)cc2)s1	-4.8	-0.7	29.2	0.7	/
C=CCOC(=O)C1=C(C)NC(SCC)=C(C#N)C1c1ccc(Cl)cc1 (stereo not given)	16.0	82.7*	/	-82.7	/
Cc1cc(OC(C)C(=O)NCC2CCCO2)cc(C)c1Cl (stereo not given)	0.8	14.7	5.4	-14.7	/
COCCNC(=O)C(c1ccc(C)o1)N(C(=O)c1snc(C(N)=O)c1N)c1cccc(C)c1 (stereo not given)	35.2	-10.0	44.5*	10.0	i
CCOC(=O)c1cnc2c(-c3ccc(Cl)cc3)c(C)nn2c1N	9.7	-12.4	-9.5	12.4	/
O=C(N/N=C/c1ccc(N2CCOCC2)cc1)C1CC1	10.3	-6.5	42.2*	6.5	i
COCCCn1c(SCC(=O)Nc2ccc(NC(=O)c3ccco3)c(OC)c2)nc2ccccc2c1=O	13.6	73.6*	/	-73.6	/
CCC(C(=O)NC1CCCC1)n1c(-c2ccncc2)nc2ccccc21 (stereo not given)	/	/	4.2	/	/
COc1ccc(-c2nn(-c3ccccc3)cc2C2CC(c3cccs3)=NN2C(=O)CCC(=O)O)cc1 (stereo not given)	10.5	-22.5	46.0*	22.5	i
CC(=O)c1sc2nc(-c3cccs3)cc(C(F)(F)F)c2c1N	-3.9	72.2*	/	-72.2	/
O=C(COc1cc(F)ccc1[N+](=O)[O-])N1N=C(c2cccs2)CC1c1ccco1 (stereo not given)	-4.5	8.4	-6.4	-8.4	/
CCc1cc2c(=O)c(-c3nc4ccccc4n3C)c(C)oc2cc1OC(C)=O	5.9	-2.4	40.9*	2.4	i
COc1ccc(OC)c(CCNC(=O)C(=O)Nc2ccc3nc4n(c(=O)c3c2)CCCCC4)c1	6.7	77.1*	0.3	-77.1	/
O=C(Nc1cccc(S(=O)(=O)N2CCOCC2)c1)c1cccc(S(=O)(=O)N2CCCCC2)c1	1.4	33.3	10.9	-33.3	/
CN(C)c1ccc(/C=N/NC(=O)C2CC2c2ccccc2)cc1 (stereo not given)	3.4	-4.1	53.8*	4.1	+
COc1cc(C=NNC(=O)c2ccc(NS(=O)(=O)c3cccs3)cc2)cc(Br)c1O	-3.5	6.5	50.2*	-6.5	+
FC(F)(F)c1cc(CCN2C(=S)NC[C@@H]2Cc2ccccc2)cc(C(F)(F)F)c1	10.3	6.0	-13.1	-6.0	/
COc1cccc(OC)c1C(=O)NC(=S)NNC(=O)[C@H]1C[C@@H]1c1ccccc1	10.7	1.7	48.0*	-1.7	i

From PubChem BioAssay
